Sampled rows, rich in hits. Any-hit rate of the full collection: about 2%.
ZTA DNA inh: blocks Epstein-Barr virus ZTA, an EBNA-1 counter-screen; P03206; ZTA-DNA binding, fluorescence polarization; inhibition, % at 11 µM; hit rate 0.15% among 320,000; in the data active = inhibition above about 33%
Target sequence (P03206 whole entry, looked up): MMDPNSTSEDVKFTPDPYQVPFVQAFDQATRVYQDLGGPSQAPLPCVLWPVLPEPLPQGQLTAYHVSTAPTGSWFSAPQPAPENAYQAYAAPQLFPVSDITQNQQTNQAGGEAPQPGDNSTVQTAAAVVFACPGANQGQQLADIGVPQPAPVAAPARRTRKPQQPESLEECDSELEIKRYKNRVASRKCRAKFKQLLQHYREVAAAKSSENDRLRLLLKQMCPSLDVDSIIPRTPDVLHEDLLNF
GPR7 antagonist: antagonists of human GPR7 (neuropeptides B/W receptor 1); GPR7-expressing cells, fluorescence antagonist assay; AID 1861; P48145; hit rate 1.1% among 290,000; inhibition, % at 4.4 µM; in the data active = inhibition above about 16%, passing the limit was not always enough;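 note: cells stimulated with the agonist NPW; 0% = agonist with vehicle and 100% = vehicle without agonist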
Target sequence (P48145 whole entry, looked up): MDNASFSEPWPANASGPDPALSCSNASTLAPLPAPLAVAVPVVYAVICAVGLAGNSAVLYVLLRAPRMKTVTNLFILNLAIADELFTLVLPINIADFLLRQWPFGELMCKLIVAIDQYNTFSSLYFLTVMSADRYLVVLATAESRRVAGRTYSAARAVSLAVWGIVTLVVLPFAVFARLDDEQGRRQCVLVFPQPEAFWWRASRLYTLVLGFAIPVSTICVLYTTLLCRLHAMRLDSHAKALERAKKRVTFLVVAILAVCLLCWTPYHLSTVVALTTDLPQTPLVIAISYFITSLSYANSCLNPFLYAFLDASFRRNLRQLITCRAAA
EBNA-1 inh: blocks EBNA-1 binding to DNA; AID 1950; inhibition, % at 14.8 µM; hit rate 0.34% among 300,000; EBNA-1 DNA binding, fluorescence polarization; in the data active = inhibition above about 28%
NS3 helicase inh: HCV NS3 helicase inhibition; hit rate 0.56% among 290,000; NS3 helicase DNA unwinding, Cy5 molecular beacon fluorescence; AID 1800; inhibition, % at 10.9 µM;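 active = inhibition above the mean of all tested compounds plus 3 SD, set per campaign, cut at about 35% in these data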;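 note: 0% = DMSO wells and 100% = thioflavine S control wells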
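System: NS3 helicase fragment of HCV / Schedule: 1 h at 25 °C / Control set: DMSO alone as 0% and 110 µM thioflavine S as 100% / Reagent: Cy5/quencher beacon DNA duplex and ATP to start / Technique: Cy5 fluorescence / Replication: singlicate / Evaluation: % inhibition of end-to-start signal ratio versus controls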
DNA FID counter-1: fluorescent intercalator displacement, NS3 helicase counter-screen; inhibition, % at 7.9 µM; DNA fluorescent intercalator displacement, fluorescence; AID 1845; hit rate 0.17% among 290,000;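 note: 0% = vehicle and 100% = reference compound; higher means more ethidium bromide displaced from hairpin DNA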
NS3 helicase cf: confirmation of Hepatitis C virus NS3 helicase inhibitors | NS3 helicase DNA unwinding, Cy5 molecular beacon fluorescence | inhibition, % at 10.9 µM | shares compounds with NS3 helicase inh | hit rate 31% among 1,600;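 active = inhibition above the mean of all tested compounds plus 3 SD, cutoff set per campaign, cut at about 36% in these data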
DNA FID counter-2: intercalator displacement, NS3 helicase counter-screen; shares compounds with NS3 helicase inh; DNA fluorescent intercalator displacement, fluorescence; inhibition, % at 7.9 µM; hit rate 4% among 1,600; AID 1945;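 note: 0% = vehicle and 100% = reference compound; higher means more displacement of ethidium bromide from the DNA hairpin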
FID counter DR: displaces fluorescent intercalator from DNA, HCV helicase counter-screen; AID 2172; IC50, µM; 120 tested, under 10 active; shares compounds with NS3 helicase inh; fluorescent intercalator displacement from DNA, fluorescence; call rule not given here
An asterisk follows results filed as active. Cut-off read from the data, not from the text of the source, unless noted: active = inhibition above about 37%; inactive = the rest.

How did Cc1c2ccccc2nc2c(F)c(NC(C)C)c(F)c(F)c12 do in these assays?
ZTA DNA inh: 5; GPR7 antagonist: 5; EBNA-1 inh: -1; NS3 helicase inh: 44*; DNA FID counter-1: -15; NS3 helicase cf: -3; DNA FID counter-2: 4

What do the screens show for `Cc1cc(C(=O)CSc2nnnn2-c2ccccc2)c(C)n1-c1ccc2c(c1)OCO2`?
ZTA DNA inh: 9; GPR7 antagonist: -5; EBNA-1 inh: 2; NS3 helicase inh: 37*; DNA FID counter-1: -12; NS3 helicase cf: 5; DNA FID counter-2: -14

Results for Cc1ccc(-c2nn(Cc3ccccc3)cc2/C=C/C(=O)O)cc1 ?
ZTA DNA inh: -7; GPR7 antagonist: 1; EBNA-1 inh: -12; NS3 helicase inh: 44*; DNA FID counter-1: -43; NS3 helicase cf: 10; DNA FID counter-2: -9

Results for N/C(=N\OC(=O)c1cccc(Cn2cc(C(F)(F)F)ccc2=O)c1)c1ccccc1 ?
ZTA DNA inh: -2; GPR7 antagonist: -17; EBNA-1 inh: -12; NS3 helicase inh: -2; DNA FID counter-1: -10

Results for CC(C)(C)NCC(O)COc1cccc2c1CCC(=O)N2 (stereo unspecified) ?
ZTA DNA inh: 8; EBNA-1 inh: -1

Results for O=C(C[C@H]1C(=O)N(C2CCCCC2)C[C@@H]1Cc1ccccc1)Nc1ccccc1 ?
ZTA DNA inh: 1; GPR7 antagonist: 8; EBNA-1 inh: -1; NS3 helicase inh: 37*; DNA FID counter-1: -48; NS3 helicase cf: -16; DNA FID counter-2: -28

Results for CCc1ccc(/C=C2\Oc3cc(OC(=O)N4CCOCC4)ccc3C2=O)cc1 ?
ZTA DNA inh: -13; GPR7 antagonist: -5; EBNA-1 inh: -2; NS3 helicase inh: 47*; DNA FID counter-1: -1; NS3 helicase cf: -6; DNA FID counter-2: -17

How did COc1cccc(C(=O)CC(=O)C(=O)Nc2ccc(C)cc2Cl)c1 do in these assays?
ZTA DNA inh: 1; GPR7 antagonist: 0; EBNA-1 inh: 4; NS3 helicase inh: 63*; DNA FID counter-1: -17; NS3 helicase cf: 21; DNA FID counter-2: 1

Results for CCCCn1c(N)c(NCCC(C)C)c(=O)[nH]c1=O ?
ZTA DNA inh: -10; GPR7 antagonist: -2; EBNA-1 inh: -1; NS3 helicase inh: 45*; DNA FID counter-1: -19; NS3 helicase cf: -15; DNA FID counter-2: -13

Results for Cc1ccc(C(=O)CCC(=O)OC(C)C(=O)NC2CCCCC2C)cc1 (stereo unspecified) ?
ZTA DNA inh: -4

Results for COc1ccc(S(=O)(=O)NCc2cccnc2)cc1C(=O)Nc1ccccc1 ?
ZTA DNA inh: 5; GPR7 antagonist: -11; EBNA-1 inh: -1; NS3 helicase inh: -1; DNA FID counter-1: -17

Results for C/C(=N\NC(=O)c1cc2ccccc2cc1O)c1ccc(C)o1 ?
ZTA DNA inh: 5; GPR7 antagonist: 14; EBNA-1 inh: 2; NS3 helicase inh: 47*; DNA FID counter-1: -21; NS3 helicase cf: 10; DNA FID counter-2: -9

What do the screens show for `CCCn1c(=O)n(C)c(=O)c2c(SCC(=O)NCC(c3ccccc3)N(C)C)nc(CC(C)C)nc21` (stereo unspecified)?
ZTA DNA inh: -10; GPR7 antagonist: 5; EBNA-1 inh: -7; NS3 helicase inh: -51; DNA FID counter-1: 25

How did CC(C)[C@@H](C(=O)N1CCCC1)N1C(=O)N2CCc3c([nH]c4ccccc34)[C@@]2(C)C1=O do in these assays?
ZTA DNA inh: 0; GPR7 antagonist: 4; EBNA-1 inh: 6; NS3 helicase inh: 10; DNA FID counter-1: -47

What do the screens show for `CC(=O)Oc1ccc(C(=O)Nc2cccnc2)cc1`?
ZTA DNA inh: 0; GPR7 antagonist: -14; EBNA-1 inh: -1; NS3 helicase inh: -3; DNA FID counter-1: -4

How did Cc1ccc(NC(=O)COC(=O)C2=NN(c3ccccc3)C(=O)CC2)c(Br)c1 do in these assays?
ZTA DNA inh: 19

How did O=C(O)CNC(=O)CCN1C(=O)c2ccccc2C1=O do in these assays?
ZTA DNA inh: -8; GPR7 antagonist: -4; EBNA-1 inh: -12; NS3 helicase inh: 4; DNA FID counter-1: 0

How did COc1ccc(S(=O)(=O)N(C)c2ccc(C(=O)NC3CCCC3)cc2)cc1 do in these assays?
ZTA DNA inh: 11; GPR7 antagonist: -8; EBNA-1 inh: -7; NS3 helicase inh: 7; DNA FID counter-1: -22

Results for COc1ccc2cc(-c3cc(C(=O)O)c4ccccc4n3)ccc2c1 ?
ZTA DNA inh: -6; GPR7 antagonist: 5; EBNA-1 inh: 4; NS3 helicase inh: 40*; DNA FID counter-1: -24; NS3 helicase cf: 45*; DNA FID counter-2: -6

Results for COC(=O)c1ccc(CSc2nnc(C)s2)cc1 ?
ZTA DNA inh: -12; GPR7 antagonist: 8; EBNA-1 inh: -5; NS3 helicase inh: -4; DNA FID counter-1: -7

How did CC(C)CCN1CCN=C1Nc1ccccc1 do in these assays?
ZTA DNA inh: 11; GPR7 antagonist: 19; EBNA-1 inh: 6; NS3 helicase inh: 50*; DNA FID counter-1: 0; NS3 helicase cf: -19; DNA FID counter-2: 12

Results for COc1ccc(NC(=O)NCCCN2CCCC2=O)cc1 ?
ZTA DNA inh: 2; GPR7 antagonist: -7; EBNA-1 inh: 11; NS3 helicase inh: -3; DNA FID counter-1: 2

Results for CCOC(=O)C1(Cc2cccc(Cl)c2)CCCN(C(=O)c2ccoc2C)C1 (stereo unspecified) ?
GPR7 antagonist: 1; NS3 helicase inh: 44*; DNA FID counter-1: -45; NS3 helicase cf: -7; DNA FID counter-2: -53

How did CC1CCc2sc3nc(NCc4ccco4)n4ncnc4c3c2C1 (stereo unspecified) do in these assays?
ZTA DNA inh: 5; GPR7 antagonist: -25; EBNA-1 inh: 2; NS3 helicase inh: 39*; DNA FID counter-1: -7; NS3 helicase cf: -13; DNA FID counter-2: 7

What do the screens show for `CC(=O)NC(=S)Nc1cccc([N+](=O)[O-])c1`?
ZTA DNA inh: -6; GPR7 antagonist: -14; EBNA-1 inh: -14; NS3 helicase inh: 3; DNA FID counter-1: 1

What do the screens show for `COc1cccc(C2CC(c3ccccc3)Nc3nc(N)nn32)c1` (stereo unspecified)?
ZTA DNA inh: -12; GPR7 antagonist: -12; EBNA-1 inh: -5; NS3 helicase inh: -10; DNA FID counter-1: -20

Results for C=CCOc1c(Cl)cc(CNc2ccc(N(C)C)cc2)cc1OC ?
ZTA DNA inh: active; GPR7 antagonist: -3; EBNA-1 inh: active; NS3 helicase inh: 51*; DNA FID counter-1: -2; NS3 helicase cf: 23; DNA FID counter-2: 21

What do the screens show for `Cc1ccc(C(=O)N[C@H](C(=O)NC2CCCCCCC2)C(C)C)cc1`?
ZTA DNA inh: -1

Screening results deposited in PubChem by The Scripps Research Institute Molecular Screening Center.
